Calls of active or inactive are those of the source. The calls are words filed in the database; no cut-off is given here.
Tests used:
[1] = biological target: Protein arginine N-methyltransferase 3 (Homo sapiens) (UniProt O60678); test: Inhibition of PRMT3-mediated methylation of ribosome protein rpS223 at 100 uM after 90 mins by scintillation counting in presence of S-adenosyl-l-[methyl-3H]methionine
Procedure, shortened: (§1)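 Compound at 100 μM with 0.1–0.2 μM recombinant enzyme and 0.5–1.5 μM substrate in PBS pH 7.4 containing [³H]AdoMet. Incubated 30 °C for 90 min, then SDS-PAGE, PVDF transfer and overnight film fluorography. Ponceau-stained substrate bands cut out and dpm counted by liquid scintillation.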

[2] = biological target: T1, Histone-lysine N-methyltransferase SUV39H1 (Homo sapiens) (UniProt O43463); test: Inhibition of Suv39H1-mediated methylation of histone H3 at 100 uM after 90 mins by scintillation counting in presence of S-adenosyl-l-[methyl-3H]methionine
T1 sequence (whole entry): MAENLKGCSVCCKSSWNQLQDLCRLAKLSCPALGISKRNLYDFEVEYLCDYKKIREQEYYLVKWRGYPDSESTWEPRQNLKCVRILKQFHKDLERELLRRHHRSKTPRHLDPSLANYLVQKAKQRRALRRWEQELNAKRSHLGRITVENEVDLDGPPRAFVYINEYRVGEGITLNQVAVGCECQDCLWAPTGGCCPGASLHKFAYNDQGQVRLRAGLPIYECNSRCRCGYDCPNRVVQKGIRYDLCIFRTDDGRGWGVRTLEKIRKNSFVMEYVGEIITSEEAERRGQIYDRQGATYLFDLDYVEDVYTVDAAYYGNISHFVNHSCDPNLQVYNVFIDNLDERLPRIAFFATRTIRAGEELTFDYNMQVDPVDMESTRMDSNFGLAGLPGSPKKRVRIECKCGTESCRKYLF

[3] = biological target: Protein arginine N-methyltransferase 1 (Homo sapiens, UniProt Q99873); test: Inhibition of PRMT1-mediated methylation of NPL3 after 90 mins by scintillation counting in presence of S-adenosyl-l-[methyl-3H]methionine
Sequence of Protein arginine N-methyltransferase 1 (Q99873 whole entry): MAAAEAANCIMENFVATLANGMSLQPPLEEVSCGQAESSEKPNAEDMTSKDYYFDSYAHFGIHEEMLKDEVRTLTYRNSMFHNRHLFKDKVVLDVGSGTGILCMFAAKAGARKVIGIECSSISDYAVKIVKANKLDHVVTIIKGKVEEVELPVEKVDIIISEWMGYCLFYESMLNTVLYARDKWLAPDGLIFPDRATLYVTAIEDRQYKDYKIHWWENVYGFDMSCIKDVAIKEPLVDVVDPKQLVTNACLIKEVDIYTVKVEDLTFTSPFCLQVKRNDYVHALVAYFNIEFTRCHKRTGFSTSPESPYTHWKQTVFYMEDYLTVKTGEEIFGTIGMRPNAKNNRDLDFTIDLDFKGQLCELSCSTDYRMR

[4] = biological target: T2, Histone-arginine methyltransferase CARM1 (Homo sapiens) (UniProt Q86X55); test: Inhibition of CARM1-mediated prostate specific antigen promoter activity in human LNCAP cells after 48 hrs by luciferase reporter gene assay; type: cell-based
T2 sequence (whole entry): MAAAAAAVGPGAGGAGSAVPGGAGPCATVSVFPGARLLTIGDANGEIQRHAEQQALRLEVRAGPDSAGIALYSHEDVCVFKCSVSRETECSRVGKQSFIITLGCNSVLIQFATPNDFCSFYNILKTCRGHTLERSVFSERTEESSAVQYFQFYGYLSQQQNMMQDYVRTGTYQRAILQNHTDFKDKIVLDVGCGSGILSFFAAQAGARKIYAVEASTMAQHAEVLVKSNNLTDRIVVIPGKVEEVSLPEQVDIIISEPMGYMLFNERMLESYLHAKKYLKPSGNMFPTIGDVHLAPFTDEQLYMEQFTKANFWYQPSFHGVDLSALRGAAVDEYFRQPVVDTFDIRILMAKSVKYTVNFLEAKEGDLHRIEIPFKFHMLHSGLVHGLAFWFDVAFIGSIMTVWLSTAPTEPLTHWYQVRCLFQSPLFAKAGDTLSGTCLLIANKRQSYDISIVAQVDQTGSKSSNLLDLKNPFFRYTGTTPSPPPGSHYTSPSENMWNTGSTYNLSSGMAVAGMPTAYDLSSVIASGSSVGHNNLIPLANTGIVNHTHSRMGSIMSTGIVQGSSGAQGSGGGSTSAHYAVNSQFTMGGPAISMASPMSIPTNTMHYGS
Procedure, shortened: (§2)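 LNCaP grown in phenol-red-free RPMI1640 with 10% charcoal-stripped FCS, lipofected with 300 ng PSA(ARE)-LUC and 2 ng CMV-Renilla internal control. After 12 h, 20 nM DHT added to induce PSA-firefly, together with increasing compound concentrations. Cells harvested 42–44 h later; 5/6 used for dual luciferase read-out (firefly relative to Renilla). Mean ± SD from triplicate assays.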

[5] = biological target: Protein arginine N-methyltransferase 5 (Homo sapiens) (UniProt O14744); test: Inhibition of PRMT5-mediated methylation of histone H4 at 100 uM after 90 mins by scintillation counting in presence of S-adenosyl-l-[methyl-3H]methionine; procedure, shortened: as §1
Sequence of Protein arginine N-methyltransferase 5 (Homo sapiens) (O14744 whole entry): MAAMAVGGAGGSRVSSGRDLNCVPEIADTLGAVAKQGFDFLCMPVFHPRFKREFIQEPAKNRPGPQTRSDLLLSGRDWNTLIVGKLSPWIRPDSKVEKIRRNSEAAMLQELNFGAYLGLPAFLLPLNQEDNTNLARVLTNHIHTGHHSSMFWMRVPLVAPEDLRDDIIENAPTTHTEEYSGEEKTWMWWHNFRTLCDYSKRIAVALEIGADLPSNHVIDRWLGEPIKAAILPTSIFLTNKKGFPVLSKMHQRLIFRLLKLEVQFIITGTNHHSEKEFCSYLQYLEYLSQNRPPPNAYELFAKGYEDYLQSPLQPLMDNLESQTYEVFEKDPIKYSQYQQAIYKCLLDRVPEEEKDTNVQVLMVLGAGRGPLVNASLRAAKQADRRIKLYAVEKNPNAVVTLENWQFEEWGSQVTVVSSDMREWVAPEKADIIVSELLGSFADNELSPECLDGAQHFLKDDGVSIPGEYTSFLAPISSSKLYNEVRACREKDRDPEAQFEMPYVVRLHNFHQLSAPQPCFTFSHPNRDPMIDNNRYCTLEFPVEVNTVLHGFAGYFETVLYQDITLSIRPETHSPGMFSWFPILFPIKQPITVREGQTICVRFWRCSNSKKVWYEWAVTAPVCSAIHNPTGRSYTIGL

[6] = biological target: T3, Histone-lysine N-methyltransferase SETD7 (Homo sapiens) (UniProt Q8WTS6); test: Inhibition of SET7-mediated methylation of histone H3 at 100 uM after 90 mins by scintillation counting in presence of S-adenosyl-l-[methyl-3H]methionine; procedure, shortened: as §1
T3 sequence (whole entry): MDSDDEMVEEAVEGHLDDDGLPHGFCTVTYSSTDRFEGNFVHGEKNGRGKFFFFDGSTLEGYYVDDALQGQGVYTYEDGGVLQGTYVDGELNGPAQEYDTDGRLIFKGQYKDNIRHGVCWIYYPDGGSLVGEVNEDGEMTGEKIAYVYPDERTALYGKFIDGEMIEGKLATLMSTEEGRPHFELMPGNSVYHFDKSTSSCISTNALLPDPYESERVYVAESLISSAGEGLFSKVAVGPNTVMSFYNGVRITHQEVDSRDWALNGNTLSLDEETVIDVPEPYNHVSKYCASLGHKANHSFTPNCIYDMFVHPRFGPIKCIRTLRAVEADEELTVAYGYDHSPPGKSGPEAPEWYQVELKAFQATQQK

[7] = biological target: T2, Histone-arginine methyltransferase CARM1 (Homo sapiens); test: Inhibition of CARM1-mediated methylation of PABP1 at 100 uM after 90 mins by scintillation counting in presence of S-adenosyl-l-[methyl-3H]methionine; procedure, shortened: as §1
[8] = biological target: Protein arginine N-methyltransferase 3 (Homo sapiens) (UniProt O60678); test: Inhibition of PRMT3-mediated methylation of NPL3 at 100 uM after 90 mins by scintillation counting in presence of S-adenosyl-l-[methyl-3H]methionine; procedure, shortened: as §1
[9] = biological target: T2, Histone-arginine methyltransferase CARM1 (Homo sapiens); test: Inhibition of CARM1 expressed in tetracycline-induced human HEK293 cells coexpressing flag-tagged PABP1 assessed as inhibition of PABP1 methylation at 1 to 5 uM by SDS-PAGE analysis; type: cell-based
Procedure, shortened: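 HEK293 line carrying tetracycline-controlled TetR with inducible Flag-tagged PABP1. Tetracycline added in the presence of compound to induce Flag-PABP1, which is resolved from endogenous PABP1 by its slower SDS-PAGE migration. Methylation detected with a methyl-specific PABP1 antibody.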

LNCaP [10] = test: Cytotoxicity against human LNCAP cells assessed as ATP level at 8 to 10 uM after 44 hrs by CellTiter-Glo luminescent assay; type: cell-based
Procedure, shortened: (§3)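 LNCaP in phenol-red-free RPMI1640 with 10% charcoal-stripped FCS, seeded ~20 h before transfection with PSA(ARE)-LUC plus CMV-Renilla. 12 h after transfection, treated with 20 nM DHT and compound. Harvested after 42–44 h; 1/6 of the cells assayed for ATP by CellTiter-Glo luminescence.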

[11] = biological target: T2, Histone-arginine methyltransferase CARM1 (Homo sapiens); test: Inhibition of CARM1-mediated prostate specific antigen promoter activity in human LNCAP cells at 30 uM after 48 hrs by luciferase reporter gene assay; type: cell-based; procedure, shortened: as §2
LNCaP [12] = test: Cytotoxicity against human LNCAP cells assessed as ATP level at 30 uM after 44 hrs by CellTiter-Glo luminescent assay; type: cell-based; procedure, shortened: as §3

Sequence of Protein arginine N-methyltransferase 3 (Homo sapiens) (O60678 2-531 limits assumed): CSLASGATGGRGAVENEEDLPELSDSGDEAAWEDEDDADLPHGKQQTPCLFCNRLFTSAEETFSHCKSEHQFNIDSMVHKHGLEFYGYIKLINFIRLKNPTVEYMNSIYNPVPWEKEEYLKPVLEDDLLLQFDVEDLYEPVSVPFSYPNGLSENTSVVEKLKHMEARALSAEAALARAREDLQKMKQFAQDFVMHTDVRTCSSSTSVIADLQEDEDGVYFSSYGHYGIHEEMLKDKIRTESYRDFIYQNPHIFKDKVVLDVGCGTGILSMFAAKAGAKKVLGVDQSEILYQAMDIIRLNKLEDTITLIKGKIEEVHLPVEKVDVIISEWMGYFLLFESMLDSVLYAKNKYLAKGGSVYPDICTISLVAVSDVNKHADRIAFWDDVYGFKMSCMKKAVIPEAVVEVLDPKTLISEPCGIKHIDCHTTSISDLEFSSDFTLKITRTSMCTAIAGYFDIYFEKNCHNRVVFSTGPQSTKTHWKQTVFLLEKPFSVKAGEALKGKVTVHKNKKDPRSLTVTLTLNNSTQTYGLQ

inhibition [1] | inhibition [2] | IC50 [3] | inhibition [4] | inhibition [5] | inhibition [6] | inhibition [7] | inhibition [8] | inhibition [9] | inhibition [11] | SMILES | Activity (LNCaP [10]) | Activity (LNCaP [12])
Active | inactive | > 667 µM | Dose-dependent effect | Active | inactive | Active | Active |  |  | O=C1/C(=C/c2ccc(O)c(Br)c2)CN(Cc2cccc(Cl)c2)C/C1=C\c1ccc(O)c(Br)c1 |  | 
Active | inactive | > 667 µM | Dose-dependent effect |  | inactive | Active | Active | Active |  | O=C1/C(=C/c2ccc(O)c(Br)c2)CN(Cc2ccccc2)C/C1=C\c1ccc(O)c(Br)c1 | Non-toxic | 
 | inactive | > 667 µM |  | Active | inactive | Active |  |  | Active | O=C1/C(=C/c2ccc(O)c(Br)c2)CN(CC(=O)c2ccccc2)C/C1=C\c1ccc(O)c(Br)c1 |  | Non-toxic
